From ChEMBL document CHEMBL1145384, “Novel C-6 fluorinated acyclic side chain pyrimidine derivatives: synthesis, (1)H and (13)C NMR conformational studies, and antiviral and cytostatic evaluations” (J Med Chem, 2007)

What was measured:
[1] = Cytotoxicity against HEL cells assessed as cell growth after 7 days; format: cell-based; conditions: human
Coxsackievirus B4 = experiment: Antiviral activity against coxsackie B4 virus in HeLa cells assessed as reduction of virus plaque formation after 7 days; format: functional, organism-based; conditions: Enterovirus B, 168 h
CCRF-CEM = experiment: Growth inhibition of human CEM cells after 72 hrs by MTT assay; format: functional, cell-based
MCF7 = experiment: Growth inhibition of MCF7 cells after 72 hrs by MTT assay; format: functional, cell-based; conditions: Homo sapiens, MCF7, 72 h
Method in brief: (§1)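 Tumor lines grown as monolayers in DMEM with 10% FBS, 2 mM L-glutamine and penicillin. Freshly diluted compounds added, solvent tested at matching concentrations; after 72 h growth measured by MTT. IC50 obtained by linear regression of concentrations bracketing 50% growth; mean of three separate experiments.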

MIA PaCa-2 = experiment: Growth inhibition of MiaPaCa2 cells after 72 hrs by MTT assay; format: functional, cell-based; conditions: Homo sapiens, MIA PaCa-2, 72 h; method in brief: as §1
L1210 = experiment: Growth inhibition of mouse L1210 cells after 72 hrs by MTT assay; format: functional, cell-based; conditions: L1210, 72 h
Human alphaherpesvirus 3 [2] = experiment: Antiviral activity against thymidine kinase deficient Varicella-Zoster virus 07/1 assessed as reduction of plaque formation; format: functional, organism-based; conditions: Human alphaherpesvirus 3, 07/1
Method in brief: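 Plaque reduction assay in HEL cells against TK+ (OKA) and TK- (07/1) VZV strains; virus input 100 PFU; EC50 as concentration giving 50% plaque reduction.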

HeLa = experiment: Growth inhibition of HeLa cells after 72 hrs by MTT assay; format: functional, cell-based; conditions: Homo sapiens; method in brief: as §1
Punta Toro virus = experiment: Antiviral activity against Punta Toro virus in Vero cells assessed as reduction of virus plaque formation after 7 days; format: functional, organism-based; conditions: 168 h
HEp-2 = experiment: Growth inhibition of Hep2 cells after 72 hrs by MTT assay; format: functional, cell-based; conditions: Homo sapiens, HEp-2, 72 h; method in brief: as §1
Sindbis virus = experiment: Antiviral activity against sindbis virus in Vero cells assessed as reduction of virus plaque formation after 7 days; format: functional, organism-based; conditions: 168 h
[3] = tested on: Mammalian orthoreovirus 1; experiment: Antiviral activity against reovirus1 virus in Vero cells assessed as reduction of virus plaque formation after 7 days; format: functional, organism-based; conditions: Mammalian orthoreovirus 1, Vero, 168 h
Human betaherpesvirus 5 [4] = experiment: Antiviral activity against human cytomegalovirus Davis in HEL cells assessed as reduction of plaque formation after 7days; format: functional, organism-based; conditions: Human betaherpesvirus 5, Davis, 168 h
Method in brief: (§2)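 Confluent HEL fibroblasts infected with HCMV (Davis or AD-169) at 100 PFU per well; after 2 h adsorption, residual virus removed and medium with serial compound concentrations added (duplicate wells). Incubated 7 days; EC50 taken as concentration reducing plaque formation by 50%.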

Human alphaherpesvirus 3 [5] = experiment: Antiviral activity against thymidine kinase expressing Varicella-Zoster virus OKA assessed as reduction of plaque formation; format: functional, organism-based; conditions: Human alphaherpesvirus 3, OKA
Human betaherpesvirus 5 [6] = experiment: Antiviral activity against human cytomegalovirus AD169 in HEL cells assessed as reduction of plaque formation after 7 days; format: functional, organism-based; conditions: Human betaherpesvirus 5, AD169, HEL, 168 h; method in brief: as §2
Human respirovirus 3 = experiment: Antiviral activity against parainfluenza 3 virus in Vero cells assessed as reduction of virus plaque formation after 7 days; format: functional, organism-based; conditions: Human respirovirus 3, Vero, 168 h
[7] = Growth inhibition of human Molt4/C8 cells after 72 hrs by MTT assay; format: functional, cell-based; conditions: MOLT-4, 72 h
SW-620 = experiment: Growth inhibition of SW620 cells after 72 hrs by MTT assay; format: functional, cell-based; conditions: Homo sapiens, SW-620, 72 h; method in brief: as §1
[8] = Cytotoxicity against HEL cells assessed as cell morphology after 7 days; format: cell-based; conditions: human
Method in brief: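 Uninfected confluent HEL cultures exposed to compounds; MCC recorded as lowest concentration producing a microscopically detectable alteration of normal cell morphology at day 7.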

SMILES	CC50 at 168 h [1]	EC50 (Coxsackievirus B4)	IC50 (CCRF-CEM)	IC50 (MCF7)	IC50 (MIA PaCa-2)	IC50 (L1210)	EC50 (Human alphaherpesvirus 3 [2])	IC50 (HeLa)	EC50 (Punta Toro virus)	IC50 (HEp-2)	EC50 (Sindbis virus)	EC50 [3]	EC50 (Human betaherpesvirus 5 [4])	EC50 (Human alphaherpesvirus 3 [5])	EC50 (Human betaherpesvirus 5 [6])	EC50 (Human respirovirus 3)	IC50 [7]	IC50 (SW-620)	MCC at 168 h [8]
COc1cc(CC(C)(O)C(F)(F)F)nc(OC)n1 (stereo not given)	> 100 µM	> 200 µM	> 200 µM	> 200 µM	> 200 µM	> 200 µM	> 100 µM	> 200 µM	> 200 µM	> 200 µM	> 200 µM	> 200 µM	> 100 µM	> 100 µM	> 100 µM	> 200 µM	> 200 µM	> 200 µM	> 100 µM
CC(=O)OC(C)(Cc1cc(O)nc(O)n1)Cc1ccccc1F (stereo not given)	> 100 µM	> 200 µM	> 200 µM	> 200 µM	> 200 µM	> 200 µM	> 100 µM	> 200 µM	> 124 µM	> 200 µM	> 124 µM	> 124 µM	> 100 µM	> 100 µM	> 100 µM	> 124 µM	> 200 µM	> 200 µM	> 100 µM
COc1cc(CC(O)(c2ccc(F)cc2)c2ccc(F)cc2)nc(OC)n1	> 100 µM	> 40 µM	> 500 µM	> 100 µM	> 100 µM	≥ 500 µM	> 100 µM	> 100 µM	> 40 µM	> 100 µM	> 40 µM	> 40 µM	> 100 µM	> 100 µM	> 100 µM	> 40 µM	> 500 µM	> 100 µM	> 100 µM
COc1nc(C)c(Br)c(OC)n1	18 µM	> 200 µM	> 200 µM	> 100 µM	> 100 µM	> 200 µM	88 µM	> 100 µM	> 200 µM	> 100 µM	> 200 µM	> 200 µM	> 100 µM	> 100 µM	> 100 µM	> 200 µM	> 200 µM	> 100 µM	≥ 100 µM
CC(O)(Cc1cc(O)nc(O)n1)C(F)(F)F (stereo not given)	> 100 µM	> 200 µM	> 500 µM	> 100 µM	> 100 µM	> 500 µM	> 100 µM	> 100 µM	> 200 µM	> 100 µM	> 200 µM	> 200 µM	> 100 µM	> 100 µM	> 100 µM	> 200 µM	> 500 µM	> 100 µM	> 100 µM
COc1cc(/C=C(\O)C(F)(F)C(F)(F)F)nc(OC)n1	≥ 60 µM	> 100 µM	9.7 µM	76 µM	≥ 100 µM	80 µM	> 100 µM	26.3 µM	> 100 µM	55.4 µM	> 100 µM	> 100 µM	> 100 µM	> 100 µM	> 100 µM	> 100 µM	43 µM	45 µM	> 100 µM
COc1nc(C)c(-c2ccccc2)c(OC)n1	34 µM	> 40 µM	43 µM	> 100 µM	> 100 µM	77 µM	> 20 µM	90 µM	40 µM	> 100 µM	> 40 µM	> 40 µM	> 20 µM	> 20 µM	> 20 µM	> 40 µM	70 µM	> 100 µM	100 µM
COc1cc(CC(C)(O)Cc2ccccc2F)nc(OC)n1 (stereo not given)	> 100 µM	> 200 µM	156 µM	> 200 µM	> 200 µM	> 200 µM	> 100 µM	> 200 µM	> 130 µM	> 200 µM	> 130 µM	> 130 µM	> 100 µM	> 100 µM	> 100 µM	> 130 µM	79 µM	> 200 µM	≥ 100 µM
CC(O)(CF)Cc1cc(O)nc(O)n1 (stereo not given)	> 100 µM	> 200 µM	> 200 µM	> 200 µM	> 200 µM	> 200 µM	> 100 µM	> 200 µM	> 196 µM	> 200 µM	> 196 µM	> 196 µM	> 100 µM	> 100 µM	> 100 µM	> 196 µM	> 200 µM	> 200 µM	> 100 µM
COc1cc(/C=C(/O)c2ccc(F)cc2)nc(OC)n1	> 100 µM	24 µM	192 µM	≥ 100 µM	> 100 µM	> 200 µM	> 20 µM	> 100 µM	> 200 µM	> 100 µM	200 µM	> 200 µM	38 µM	> 100 µM	> 100 µM	> 200 µM	> 200 µM	≥ 100 µM	> 100 µM
